Data from the EternaBench riboswitch data.

Test system: MS2 coat protein
Assay: apparent Kd, MS2 coat protein; higher = weaker binding; RNA-MaP array; FMN 200 µM where present
Outline: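 Designs were transcribed by stalled E. coli RNA polymerase on Illumina sequencing-chip clusters. They were titrated with SNAP-549-labelled MS2 coat protein from 0.7 or 1.5 nM, doubling to 3 µM, in 100 mM Tris-HCl pH 7.5, 80 mM KCl, 4 mM MgCl2, BSA, DTT, yeast tRNA and Tween-20, without and then with constant ligand. The apparent Kd is the median of filtered per-cluster fits after normalisation of green signal to red-channel RNA signal and control-cluster median Fmax.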

[1] = designed as: OFF switch for flavin mononucleotide, no ligand
[2] = ligand present: flavin mononucleotide, designed as: OFF switch for flavin mononucleotide
[3] = designed as: ON switch for flavin mononucleotide, no ligand
[4] = ligand present: flavin mononucleotide, designed as: ON switch for flavin mononucleotide

| Sequence | apparent Kd [1] | apparent Kd [2] | apparent Kd [3] | apparent Kd [4] |
| --- | --- | --- | --- | --- |
| CCAUAAAAGAUCCAAAAUUACAACAUGAGGAUCACCCAUGUGCAGGAUAUCGUGAAAGUGAAGUACGAGAAGGGCAGACACUGC | 145 nM | 166 nM |  |  |
| AAAUUCCUCACAGGAUAUCCUACAUGAGGAUCACCCAUGUACUAACUGAGCAAAUUGCAACAAAAGGAGAAGGGUGAGGUGAAG |  |  | 36.3 nM | 4.25 nM |
| GGUCUGACAUAAGGAUAUGCUCAGGAUAACUGAGCAGAAGGUAUGUGAAAACAUGAGGAUCACCCAUGUGAUCAAUACAGACCA |  |  | 18.8 nM | 19.5 nM |
| AAGUAGAUCCGAGGAUAUACAAUCUGGAAACGGUACAUGAGGAUCACCCAUGUAGAAGGCGGAUCUACAGGUACUAAAGUACCA | 7.4 nM | 16.4 nM |  |  |
| UCAUACAUGAGGAUCACCCAUGACAUGAGGAUCACCCAUGUGCAGGAUAUACGUGAUAUAAUAUAGUAGAAGGGCAGACCAAAA | 42.8 nM | 55.1 nM |  |  |
| ACAUGAUAUGUAGGAUAUCACAUUAAUUGAUUAAUAAUUGAAUAUAGGAUUUGAGAAGGACAUUUACAUGAGGAUCACCCAUGU | 17.6 nM | 13.1 nM |  |  |
| UUACUCAUGUAAGGAUAUGCAGCCGUGUCGGCUGCAGAAGGUACUAUAAUACAUGAGGAUCACCCAUGUCUAUAAAAUAAAGAC |  |  | 48 nM | 26.8 nM |
| AAGUAUAGAGGAUAUAGUGAGUACUACAUGAGGAUCACCCAUGUUCUUCAAAGCGUAUUUCUAGAAGGCUAAUGAA | 50 nM | 114 nM |  |  |
| AAUGAGACCGCAGGAUAUCCACAUGAGGAUCACCCAUGUUCUCAGGUCGUAAGCACGACCUGCGAGGAGAAGGGCGACCUCAUA |  |  | 395 nM | 33.8 nM |
| GUGACGAUGUAAGGAUAUGCUGAGGAAUACUCAGCAGAAGGUACAUGAGGAUCACCCAUGUAAAUAAUAAGAAAUAAACGUCAC | 16 nM | 24.9 nM |  |  |
| AUCAGCUCGUCAGGAUAUACAUCACUGCUUCGGCAGUGUAUUAAGGUCACAUGAGGAUCACCCAUGUAGAAGGGACGAGCUGAU | 21.2 nM | 142 nM |  |  |
| AUGCUUCACACAGGAUAUACAUGAGGAUCACCCAUGUGUCCUCCGUAAUUGACACCAAUUACGCUGUAGAAGGGUGUGAAGCAU | 258 nM | 188 nM |  |  |
| GCCAUCGCAUGAGGAUAUGGUCUGGUUUCCAGACCAGAAGGCAUGUCAUAAGACAUGAGGAUCACCCAUGUAGUUAAGAUGGCA |  |  | 714 nM | 47.7 nM |
| AAAAAACAAGGAUAUACGAAGGAUGGUUAUCUUAAUUUUUGACAUGAGGAUCACCCAUGUAGAAGGUGUUAAAA | 37.9 nM | 76.2 nM |  |  |
| UGGUACUACGGAGGAUAUCAUGUGUAAACAUGAGGAUCACCCAUGUCGUACGAGAGUACGGAGAUUGAGAAGGCCGUAGUACCU |  |  | 85.4 nM | 16.7 nM |
| AACUGCUGCGUUGUGAUUUCUCCACAUGAGGAUCACCCAUGUCAGGAUAUCUUACCUAGCGGACAAGAGAAGGGACAUGACGGU | 348 nM | 129 nM |  |  |
| CUAAAUUAGUAGAAGGACGGAGAGUAAGAAGUCGUAGGAUAUACAUAAGACAUGAGGAUCACCCAUGUGUGUAUGUUGGGUAUG | 6.54 nM | 6.65 nM |  |  |
| CAGUACUGAGGAUAUACAUGAGGAUCACCCAUGUGUUCCAGCUAGGAAACUAGCUAAAGUAGAAGGCAGUACUG | 21.9 nM | 424 nM |  |  |
| GUUAUGUCAGGAUAUGCUUAUGGUGGGUGCUCAGACAUGAUGCAGAAGGGACAUGAGGAUCACCCAUGUACUGU | 593 nM | 435 nM |  |  |
| CUACAUGAGGAUCACCCAUGUGCACACCGGAUCGGUAUGCGCAGAAGGGCCAUGGAGAAAGCCAGGCAGGAUAUGCAAAGGGCU |  |  | 258 nM | 176 nM |
| CAGAUUUGCUAGAAGGGUGACAUGAGGAUCACCCAUGUGCGGGCAGACCUAUCUUCAUGCCCGCCACAGGAUAUAGCAAUUUGC |  |  | 36.6 nM | 17.9 nM |
| GUAGCAAUCGGAGGAUAUUCAUGAAACAUGAGGAUCACCCAUGUUAAUUUGGGAGAAGGCCGAUUGCUACAAGAGCGAAAGCUC |  |  | 8.14 nM | 5.35 nM |
| UGGGACUAGGGAGGAUAUGGGAAGAUACAUGAGGAUCACCCAUGUUUAAGAAUGCCGAGAGGCAACUAGAAGGCCCUAGUACCU |  |  | 446 nM | 20.4 nM |
| AGAAAACAUGAGGAUCACCCAUGUGAGGAUAUCGAUGUCCAAGGAAGGGUGCGGGACUCGAGAAGGCACUUGGA | 72.4 nM | 58.8 nM |  |  |

| Sequence | apparent Kd [1] | apparent Kd [2] | apparent Kd [3] | apparent Kd [4] |
| --- | --- | --- | --- | --- |
| AGCAGACGAGGAUAUAGAUUAAAUGACAUGAGGAUCACCCAUGUGAUCGAUCUAUUUUAUUUAGAAGGUGUCUGCU | 18.1 nM | 32.3 nM |  |  |
| AUCGUUAACGAAGGAUAUGGUUACAUGAGGAUCACCCAUGUAUUUUUUGUGAUCUUGUUUAAGUUCCAGAAGGUCGUUAACGUA | 551 nM | 710 nM |  |  |
| ACUAGAUGAGGAUAUACACAUUUUAGUGUUCCUCUAGAUUAACAUGAGGAUCACCCAUGUAGAAGGCAUCAUUA | 59.7 nM | 218 nM |  |  |
| GGAUGACAAAGUCAUCCUAUUCGAACAUGAGGAUCACCCAUGUAGGAUAUGCUACUCAAAGAGUAGCAGAAGGACAUGUGCUUU | 37.6 nM | 165 nM |  |  |
| AUACUGAGCGUAAGUUACCUGAACAUGAGGAUCACCCAUGUGGAGGAUAUUGACCUAGCAAAGCUCGAGAAGGCCACUGGGAUG | 24.8 nM | 19.1 nM |  |  |
| UGUCGGAGCAGAGGAUAUUACAUGAGGAUCACCCAUGUAUGAACCAAUAGCUGGAAACAGCAAUGUCAGAAGGCUGCUCCGACA | 5 nM | 5.06 nM |  |  |
| AGCAGACGAGGAUAUAGAUUUGUUAACAUGAGGAUCACCCAUGUGAUCGAUUUUUCAUAUUUAGAAGGUGUCUGCU | 83.3 nM | 392 nM |  |  |
| CGCCCGUAAGGAUAUACAUGAGGAUCACCCAUGUCGGUAACCGAAGGGCGAUACCUUUGUAGAAGGUACUGCGU | 14.8 nM | 13.7 nM |  |  |
| AAAAAACAUGAGGAUCACCCAUGUCAGGAUAUACGAUAAAAAAAAAAAAAAAAAAAAUGUAGAAGGGACAAAAA | 78.3 nM | 73.9 nM |  |  |
| CAGUACUGAGGAUAUACAUGAGGAUCACCCAUGUGCUCAAAGUAGGAUACUACUAUUAGUAGAAGGCAGUACUG | 22.2 nM | 214 nM |  |  |
| UAGGUCAUCUGAGGAUAUCGAACUCAAAGGCUACGAGAAGGCAGACUGACAUGAGGAUCACCCAUGUACCGGGAAGAUGCCUCC | 14.6 nM | 130 nM |  |  |
| CCUGUAAUCCUAUAGGCUUGUUACAUGAGGAUCACCCAUGUCAAGGAUAUAACGUUAAGCUCAUGUUAGAAGGUGACAUGUGGU | 164 nM | 58.6 nM |  |  |
| GGAAAUCAUGUAGGAUAUGCAUGGCGAAGCUACGCAGAAGGACAUGAGGAUCACCCAUGUUAUAGCGUCCGAUAAAGGAUGCAA | 117 nM | 164 nM |  |  |
| AAAAAGACAGGAUAUACAUGAAAAAAAAAAAAAAAAAAAAAACAUGAGGAUCACCCAUGUAGAAGGGUCAAAAA | 111 nM | 106 nM |  |  |
| CCUCCACAUGAGGAUCACCCAUGUCAGGAUAUCGCGCGCGCGUUUUCGGUCUUUCGCGCGAGAAGGGACGACUG | 34.4 nM | 54.5 nM |  |  |
| AAAAGCCAAGGAUAUACAUGAGGAUCACCCAUGUAAGAAAUGGGCGCUACCGUUCCGUGUAGAAGGUGGGAAAA | 28.6 nM | 65 nM |  |  |
| CGCUAUGACAUAGGAUAUUGGUACAUGAGGAUCACCCAUGUCAACUUUUUAGCAUAAUUUGUUGACAAGAAGGAUGUGGUAGCG |  |  | 54.1 nM | 12.6 nM |
| CCCAAACUUGGGUUUGGUGGUUCAUAGGAUAUGCUUGUACAUGAGGAUCACCCAUGUACUAUUGUGCAGAAGGGUGCAUGGCAA |  |  | 36.7 nM | 26.5 nM |
| UGGAUCAUCGGAGGAUAUCAUGUAUAUACAUGAGGAUCACCCAUGUCGAUGGAGACAUCGGAGAUUGAGAAGGCCGAUGAUCCU |  |  | 910 nM | 30.5 nM |
| UAAUCUCAGAUAGGAUAUAUAGGAUGAUUUAAGACUGAACAUGAGGAUCACCCAUGUGAUUAUCUGUAGAAGGAUCAAUUAGCC |  |  | 476 nM | 365 nM |
| UCCUGAUCGAGAGGUAGGAGUGGUAGAAGGCGACCGGUGCCAGAUGACAUGAGGAUCACCCAUGUCGAGGAUAUACCACAGAAU | 7.03 nM | 12.3 nM |  |  |
| AGAGAGUGACAGAAGGGCAAGCUCGAUUGCGGAGAACGCGAUCGAGCUUGCAGGAUAUGUUGAACAUGAGGAUCACCCAUGUCA |  |  | 7.98 nM | 6.94 nM |
| CUUUCGUGAGGAUAUCAGUAGUAAAAAUAUAAAAUUACUACUGAGAAGGCACAUGAGGAUCACCCAUGUUCCUC | 26 nM | 150 nM |  |  |
| CUGUUUAAAGUGAGGAUAUGAACCUAGAACCAGGAUUAGAAGGCACAUGAGGAUCACCCAUGUGGUUGGUUGGG | 16.6 nM | 16.7 nM |  |  |
